Assays:
Plasmodium falciparum [1] = assay: Antimalarial activity against chloroquine and pyrimethamine -resistant Plasmodium falciparum K1 after 48 hrs by [3H]hypoxanthine incorporation assay; format: functional, organism-based
Outline: (§1)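 Asexual erythrocytic parasites in human red cells (1.25% hematocrit, 0.3% parasitemia) exposed to serial drug dilutions in RPMI 1640 with Hepes, AlbuMAX II, bicarbonate and neomycin. Incubation at 37 C under 93% N2/4% CO2/3% O2; [3H]hypoxanthine added after 48 h, then 24 h more. Incorporation counted by scintillation. IC50 taken from sigmoidal curves; four independent runs, each in duplicate; DMSO below 1%.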

Plasmodium falciparum [2] = assay: Antimalarial activity against drug -sensitive Plasmodium falciparum NF54 after 48 hrs by [3H]hypoxanthine incorporation assay; format: functional, organism-based; outline: as §1

Compound	IC50 (Plasmodium falciparum [1]) [nM]	IC50 (Plasmodium falciparum [2]) [nM]
N=C(N)c1ccc(OCCCCCOc2ccc(C(=N)N)c(O)c2)cc1O	631	407
N=C(N)c1ccc(SCCCCCSc2ccc(C(=N)N)cc2)cc1	23.4	34.7
Oc1cc(OCCCCCOc2ccc(C3=NCCN3)c(O)c2)ccc1C1=NCCN1	123	58.9
N/N=C(\N)c1ccc(OCCCCCOc2ccc(/C(N)=N/N)cc2)cc1	562	282
CCOC(=O)c1cc(C2=NCCN2)ccc1OCCCCCOc1ccc(C2=NCCN2)cc1C(=O)OCC	33.1	234
N=C(N)c1ccc(OCCCCCOc2ccc(C(=N)N)cc2Br)c(Br)c1	18.2	52.5
CN1CCN=C1c1ccc(OCCCCCOc2ccc(C3=NCCN3C)cc2)cc1	501	204
N=C(N)c1ccc(OCCCCCOc2ccc(C(=N)N)cc2)cc1 [PENTAMIDINE]	12.3	56.2
CC(=N)Nc1ccc(OCCCCCOc2ccc(NC(C)=N)cc2)cc1	57.5	468
CNC(=N)c1ccc(OCCCCCOc2ccc(C(=N)NC)cc2)cc1	5.01	26.9
CCOC(=O)c1cc(C(=N)NC(C)C)ccc1OCCCCCOc1ccc(C(=N)NC(C)C)cc1C(=O)OCC	14.5	28.2
N=C(Nc1ccc(OCCCCCOc2ccc(NC(=N)c3ccccc3)cc2)cc1)c1ccccc1	245	34.7
N=C(N)c1ccc(OCCCCCOc2ccc(C(=N)N)cc2Cl)c(Cl)c1	32.4	105
c1cc(C2=NCCN2)ccc1OCCCCCOc1ccc(C2=NCCN2)cc1	3.39	34.7
CCOC(=O)c1cc(C(=N)N)ccc1OCCCCCOc1ccc(C(=N)N)cc1C(N)=O	17	120
N=C(N)c1ccc(OCCCCCOc2ccc(C(=N)N)cc2C(N)=O)c(C(N)=O)c1	47.9	302
N=C(N)c1ccc(OCCCCCOc2ccc(C(=N)N)c(F)c2)cc1F	18.2	81.3
CC(C)NC(=N)c1ccc(OCCCCCOc2ccc(C(=N)NC(C)C)c(O)c2)cc1O	741	955
Fc1cc(OCCCCCOc2ccc(C3=NCCN3)c(F)c2)ccc1C1=NCCN1	8.51	50.1
CC(C)NC(=N)c1ccc(OCCCCCOc2ccc(C(=N)NC(C)C)c(F)c2)cc1F	646	191
COc1cc(C2=NCCN2)ccc1OCCCCCOc1ccc(C2=NCCN2)cc1OC	24	112
CCOC(=O)c1cc(C(=N)N)ccc1OCCCCCOc1ccc(C(=N)N)cc1C(=O)OCC	26.3	97.7
